We go through 15 compounds from paper PMC9201701 (RSC Advances, 2022).

Data set [1] is described as follows: MTT cytotoxicity assay, vero cells. The settings on record: African green monkey, Vero cells (normal kidney cells). In kind it is cell-based, African Green Monkey. In general terms: Tetrazolium dyes change colour on reduction, which living cells bring about.
A further data set has as its system MCF-7. As to the kind of experiment: MTT cytotoxicity assay, MCF-7. The settings on record: for Cytotoxicity IC50, MCF-7: 72 hours, MTT assay; for IC50: Homo sapiens, MCF7, 72 h, read-out: Cytotoxicity IC50, MCF-7. The format is cell-based, human.
A further data set deals with HT-29. As to the kind of experiment: MTT cytotoxicity assay, HT-29. In kind it is cell-based, human. The settings on record: for Cytotoxicity IC50, HT-29: 72 hours, MTT assay; for IC50: Homo sapiens, HT-29, 72 h, read-out: Cytotoxicity IC50, HT-29.
For a further data set, the system named is HCT-116. In words: MTT cytotoxicity assay, HCT-116. The settings on record: for Cytotoxicity IC50, HCT-116: 72 hours, MTT assay; for IC50: Homo sapiens, HCT-116, 72 h, read-out: Cytotoxicity IC50, HCT-116. The format is cell-based, human.
Data set [2] has as its system HCT-116, HT-29, MCF-7 and vero cell lines. In words: MTT cytotoxicity assay, stated over all four cell lines. In kind it is cell-based. The settings on record: for IC50: read-out: IC50 range over all cell lines; for Cytotoxicity against all tested cell lines, in words: HCT-116, HT-29, MCF-7 and vero cells. The essentials:
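Cells grown in RPMI 1640 with 10% FBS, penicillin and streptomycin at 37 °C, 5% CO2. Solvent controls got 1:1 DMSO/EtOH. After exposure, medium replaced with fresh medium containing MTT (0.5 mg mL−1 in PBS) for 2 h. […] Viability % = sample/control (A550−A655) × 100. Four replicates.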

Another data set relates to vero cells. As to the kind of experiment: MTT cytotoxicity assay, vero cells. In kind it is cell-based, African Green Monkey. The settings on record: for Cytotoxicity IC50, Vero cell: 72 hours, MTT assay.
In a further data set the test system is KB. The settings on record: read-out: Cytotoxicity IC50, KB; cited from earlier work.
The next data set deals with MRC-5. The settings on record: read-out: Cytotoxicity IC50, MRC-5; cited from earlier work.
In the next data set the test system is HeLa. The settings on record: read-out: Cytotoxicity IC50, HeLa; cited from earlier work.
Another data set concerns HepG2 cell line. The settings on record: read-out: Cytotoxicity IC50, HepG2 cell line; cited from earlier work.
Another data set deals with Pythium insidiosum. The settings on record: compared with amphotericin-B standard; cited from earlier work.
For a further data set, the system named is HeLa cells. The settings on record: read-out: Cytotoxicity IC50, HeLa cells; ref 9 (Posri et al., 2021); cited from earlier work.

Entries after “also recorded” stand apart in the source; their conditions may differ.

As usually defined, the IC50 is the concentration that gives 50% inhibition. With `COc1cc(-c2coc3cc(OC(C)=O)cc(O)c3c2=O)c(OC)cc1OC(C)=O` [Compound 3, 7,4′-Diacetoxy-5-hydroxy-2′,5′-dimethoxyisoflavone], the IC50 at 72 h in [1] came out at 112 ± 12.3 µM. In addition, in the data set on MCF-7, the “Cytotoxicity IC50, MCF-7” value was “Inactive”. The “Cytotoxicity IC50, HT-29” value with HT-29 was “Inactive”. Besides, the “Cytotoxicity IC50, HCT-116” value in the data set with HCT-116 is reported as “Inactive”.
As for `COc1cc(O)c2c(c1)OCC(c1cc(OC)c(OC)cc1OC)C2=NO` (stereo not drawn) [Compound 15, 5-Hydroxy-7,2′,4′,5′-tetramethoxyisoflavanone oxime], it took 29.8 ± 4.85 µM to reach half-maximal inhibition in [1] (IC50 at 72 h). For the same compound, the IC50 in the data set with MCF-7 was 28.9 ± 3.94 µM; in the data set on HT-29 it was 38.6 ± 2.77 µM; in data set [2] it was 26 to 38 µM; in the data set with HCT-116, 26.4 ± 0.05 µM.
In the case of `COc1cc(O)c2c(=O)c(-c3cc(OC)c(OC)cc3OC)coc2c1` [Compound 5, 5-Hydroxy-7,2′,4′,5′-tetramethoxyisoflavone], in [1], the IC50 at 72 h was found to be 13.5 ± 0.84 µM. The IC50 in the data set on MCF-7 is 12.5 ± 0.7 µM; in the data set on HT-29, 10.8 ± 1.65 µM; in [2], 10 to 19 µM; with HCT-116, 19 ± 0.7 µM.
In data set [1], `COc1cc(OC)c2c(c1)OCC(c1cc(OC)c(OC)cc1OC)C2=O` (stereo not drawn) [Compound 10, 5,7,2′,4′,5′-Pentamethoxyisoflavanone] yielded an IC50 at 72 h of 116 ± 20.2 µM. In the data set on vero cells (vero cell line), the “Cytotoxicity against normal cells (vero cell line), in words” value is reported as “weak cytotoxicity; also recorded: weak activity”. For the same compound, the results for the 50% inhibitory concentration (IC50) with MCF-7 and with HCT-116 were 73.8 ± 0.77 µM and 30.3 ± 1.15 µM, respectively. Besides, the “Cytotoxicity IC50, HT-29” value in the data set with HT-29 is listed as “Inactive”.
In the case of `COc1cc(OC)c2c(c1)OCC(c1cc(OC)c(OC)cc1OC)C2` (stereo not drawn) [Compound 11, 5,7,2′,4′,5′-Pentamethoxyisoflavan], the IC50 at 72 h in data set [1] came to 31.1 ± 4.99 µM. Moreover, the IC50 is 21.1 ± 2.61 µM in the data set with MCF-7, 29.38 ± 0.08 µM in the data set on HT-29, 19 to 37 µM in data set [2] and 28.9 ± 3.19 µM in the data set with HCT-116.
With `COc1cc(O)c2c(c1)OCC(c1cc(OC)c(OC)cc1OC)C2=O` (stereo not drawn) [Compound 9, 5-Hydroxy-7,2′,4′,5′-tetramethoxyisoflavanone], inhibition in [1] was half-maximal at 33.5 ± 1.25 µM (IC50 at 72 h). Moreover, the IC50 was 31 ± 1.89 µM in the data set with MCF-7, 19.2 ± 1.86 µM with HT-29, 19 to 37 µM in [2] and 37.1 ± 1.28 µM with HCT-116.
Taken in the same sequence, the figures for `COc1cc(C2COc3cc(O)cc(O)c3C2=O)c(OC)cc1O` (stereo not drawn) [Compound 8, 5,7,4′-Trihydroxy-2′,5′-dimethoxyisoflavanone] were 93.6 ± 10.2 µM, 148 ± 1.96 µM, 69.9 ± 6.47 µM, 69 to 147 µM and 92.7 ± 1.84 µM.
Compound `COc1cc(-c2coc3cc(O)cc(O)c3c2=O)c(OC)cc1O` [Compound 1, Olibergin A] registered an IC50 at 72 h in [1] of 88.8 ± 4.33 µM. Moreover, the IC50 in the data set on MCF-7 is 72.1 ± 1.12 µM; with HT-29 it was 32.2 ± 1.73 µM; in the data set on KB, 48.1 µM; in the data set with HCT-116 it was 79.2 ± 4.78 µM; with MRC-5 it was 25 µM; in the data set with HeLa, 59.8 µM. Further, in [2], the “Cytotoxicity against all tested cell lines, in words” value was “weak activity”.
In the case of `C=C(C)[C@H]1Cc2c(ccc3c2O[C@@H]2COc4cc(OC)c(OC)cc4[C@]2(O)C3=O)O1` [(−)-12α-hydroxyrotenone], in the data set on HepG2 cell line, the IC50 was 18 ± 1.51 µM.
Consider “5-Hydroxy-7,4′-dimesyl-2′,5′-dimethoxyisoflavone [Compound 2]”, for which, in the data set on vero cells, the “Cytotoxicity IC50, Vero cell” value is recorded as “Inactive”. Moreover, the “Cytotoxicity IC50, MCF-7” value in the data set with MCF-7 is “Inactive”. In addition, in the data set on HT-29, the “Cytotoxicity IC50, HT-29” value is given as “Inactive”. The “Cytotoxicity IC50, HCT-116” value with HCT-116 was “Inactive”.
As to `COc1cc(OC)c2c(=O)c(-c3cc(OC)c(OC)cc3OC)coc2c1` [Compound 6, 5,7,2′,4′,5′-Pentamethoxyisoflavone], the IC50 at 72 h in [1] was > 269 µM. Also, the IC50 in the data set with MCF-7 was 98.5 ± 15.4 µM; in the data set with HT-29, 154 ± 12.1 µM; in the data set on HCT-116, 178 ± 2.23 µM. The “Cytotoxicity against all tested cell lines, in words” value in data set [2] is recorded as “weak activity”.
Regarding `COc1cc(O)c2c(c1)OCC(c1cc(OC)c(OC)cc1OC)C2=NN` (stereo not drawn) [Compound 14, 5-Hydroxy-7,2′,4′,5′-tetramethoxyisoflavanone hydrazone], the “Cytotoxicity IC50, Vero cell” value with vero cells is recorded as “Inactive”. For the same compound, the “Cytotoxicity IC50, MCF-7” value in the data set with MCF-7 is “Inactive”. Further, in the data set on HT-29, the “Cytotoxicity IC50, HT-29” value was “Inactive”. Moreover, the “Cytotoxicity against all tested cell lines, in words” value in [2] was “inactive”. For the same compound, the “Cytotoxicity IC50, HCT-116” value in the data set with HCT-116 is recorded as “Inactive”.
Regarding `COc1ccc(C2COc3cc(O)ccc3C2)c(O)c1` (single isomer, unassigned; (-)) [(−)-vestitol], the “Antifungal activity against Pythium insidiosum” value with Pythium insidiosum is given as “strongest antifungal activity”.
For the compound `CC(C)=CCC/C(C)=C/Cc1c(O)ccc2c1OC[C@H]1c3cc4c(cc3O[C@@H]21)OCO4` [R,R-Velucarpin A], the IC50 in the data set on HeLa cells is 10.9 ± 0.42 µM.
On to “7,4′-Dibutoxy-5-hydroxy-2′,5′-dimethoxyisoflavone [Compound 4]”, for which the “Cytotoxicity IC50, Vero cell” value with vero cells is given as “Inactive”. Moreover, in the data set with MCF-7, the “Cytotoxicity IC50, MCF-7” value is given as “Inactive”. Further, the “Cytotoxicity IC50, HT-29” value in the data set on HT-29 is listed as “Inactive”. Also, the “Cytotoxicity IC50, HCT-116” value with HCT-116 is on record as “Inactive”.
